Assay results from ChEMBL document CHEMBL2176903, “P2-substituted N-acylprolylpyrrolidine inhibitors of prolyl oligopeptidase: biochemical evaluation, binding mode determination, and assessment in a cellular model of synucleinopathy” (J Med Chem, 2012).
The source made the active and inactive calls. The calls are words filed in the database; no cut-off is given here.

Tests used:
Dipeptidyl peptidase 4 = Dipeptidyl peptidase 4 (Homo sapiens, UniProt P27487); assay: Inhibition of human seminal plasma DPP4 assessed as pNA release from Gly-Pro-p-nitroanilide substrate pre-incubated with enzyme for 15 min prior to substrate addition by […]
Dipeptidyl peptidase 4, sequence (P27487 whole entry): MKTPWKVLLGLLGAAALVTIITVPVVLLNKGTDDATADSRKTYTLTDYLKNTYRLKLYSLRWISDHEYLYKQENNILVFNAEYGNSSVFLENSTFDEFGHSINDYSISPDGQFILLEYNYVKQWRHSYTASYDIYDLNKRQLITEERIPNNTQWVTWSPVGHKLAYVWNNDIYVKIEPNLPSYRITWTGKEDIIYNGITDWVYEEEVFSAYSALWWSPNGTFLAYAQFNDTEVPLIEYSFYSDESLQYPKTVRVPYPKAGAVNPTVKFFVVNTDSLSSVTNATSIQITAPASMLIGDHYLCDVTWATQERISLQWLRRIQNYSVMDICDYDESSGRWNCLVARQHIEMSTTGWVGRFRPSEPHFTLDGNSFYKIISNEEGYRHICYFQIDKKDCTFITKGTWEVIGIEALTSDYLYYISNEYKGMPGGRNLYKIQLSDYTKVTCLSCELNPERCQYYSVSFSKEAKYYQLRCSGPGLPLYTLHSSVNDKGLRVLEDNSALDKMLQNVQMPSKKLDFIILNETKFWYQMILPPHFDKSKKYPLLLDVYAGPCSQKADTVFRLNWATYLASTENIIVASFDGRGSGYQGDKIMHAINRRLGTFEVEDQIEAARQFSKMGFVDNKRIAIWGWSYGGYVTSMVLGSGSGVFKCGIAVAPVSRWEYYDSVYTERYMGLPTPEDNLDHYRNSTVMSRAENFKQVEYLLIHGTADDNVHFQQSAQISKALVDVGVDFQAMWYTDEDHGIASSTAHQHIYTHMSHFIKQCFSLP

Prolyl endopeptidase FAP = biological target: T1, Prolyl endopeptidase FAP (Mus musculus, UniProt P97321); assay: Inhibition of mouse recombinant FAP expressed in HEK293 cells assessed as pNA release from Ala-Pro-p-nitroanilide pre-incubated with enzyme for 15 mins prior to substrate addition by […]; type: cell-based
T1 sequence (P97321 whole entry): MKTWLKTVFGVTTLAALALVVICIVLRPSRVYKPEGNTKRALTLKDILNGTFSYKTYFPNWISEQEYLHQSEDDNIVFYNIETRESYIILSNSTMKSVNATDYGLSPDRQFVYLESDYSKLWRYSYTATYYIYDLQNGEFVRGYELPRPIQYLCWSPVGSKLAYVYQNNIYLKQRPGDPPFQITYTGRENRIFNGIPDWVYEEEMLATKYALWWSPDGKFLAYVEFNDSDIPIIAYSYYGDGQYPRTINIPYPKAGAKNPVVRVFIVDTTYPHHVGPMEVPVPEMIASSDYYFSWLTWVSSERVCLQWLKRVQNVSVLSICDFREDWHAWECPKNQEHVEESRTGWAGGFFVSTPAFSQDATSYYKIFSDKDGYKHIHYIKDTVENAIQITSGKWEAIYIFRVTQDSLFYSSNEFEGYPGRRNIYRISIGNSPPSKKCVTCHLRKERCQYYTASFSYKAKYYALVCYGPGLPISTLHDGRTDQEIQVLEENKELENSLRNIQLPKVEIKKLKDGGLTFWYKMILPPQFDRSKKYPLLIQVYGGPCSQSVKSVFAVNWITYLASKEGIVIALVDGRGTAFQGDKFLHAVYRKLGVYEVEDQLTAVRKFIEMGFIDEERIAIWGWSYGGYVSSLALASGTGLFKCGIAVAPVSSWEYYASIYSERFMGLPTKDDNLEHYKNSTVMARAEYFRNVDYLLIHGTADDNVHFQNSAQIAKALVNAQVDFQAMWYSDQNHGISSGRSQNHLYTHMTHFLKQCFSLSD

Dipeptidyl peptidase 2 = Dipeptidyl peptidase 2 (Homo sapiens, UniProt Q9UHL4); assay: Inhibition of human seminal plasma DPP2 assessed as pNA release from Lys-Ala-p-nitroanilide substrate pre-incubated with enzyme for 15 min prior to substrate addition by […]
[1] = Inhibition of bovine testes DPP9 assessed as pNA release from Ala-Pro- p-nitroanilide substrate pre-incubated with enzyme for 15 min prior to substrate addition by […]; design: species or system Bos taurus
Prolyl endopeptidase = Prolyl endopeptidase (Sus scrofa, UniProt P23687); assay: Inhibition of pig PREP expressed in Escherichia coli using Z-Gly-Pro-p-nitroanilide substrate
Prolyl endopeptidase, sequence (P23687 whole entry): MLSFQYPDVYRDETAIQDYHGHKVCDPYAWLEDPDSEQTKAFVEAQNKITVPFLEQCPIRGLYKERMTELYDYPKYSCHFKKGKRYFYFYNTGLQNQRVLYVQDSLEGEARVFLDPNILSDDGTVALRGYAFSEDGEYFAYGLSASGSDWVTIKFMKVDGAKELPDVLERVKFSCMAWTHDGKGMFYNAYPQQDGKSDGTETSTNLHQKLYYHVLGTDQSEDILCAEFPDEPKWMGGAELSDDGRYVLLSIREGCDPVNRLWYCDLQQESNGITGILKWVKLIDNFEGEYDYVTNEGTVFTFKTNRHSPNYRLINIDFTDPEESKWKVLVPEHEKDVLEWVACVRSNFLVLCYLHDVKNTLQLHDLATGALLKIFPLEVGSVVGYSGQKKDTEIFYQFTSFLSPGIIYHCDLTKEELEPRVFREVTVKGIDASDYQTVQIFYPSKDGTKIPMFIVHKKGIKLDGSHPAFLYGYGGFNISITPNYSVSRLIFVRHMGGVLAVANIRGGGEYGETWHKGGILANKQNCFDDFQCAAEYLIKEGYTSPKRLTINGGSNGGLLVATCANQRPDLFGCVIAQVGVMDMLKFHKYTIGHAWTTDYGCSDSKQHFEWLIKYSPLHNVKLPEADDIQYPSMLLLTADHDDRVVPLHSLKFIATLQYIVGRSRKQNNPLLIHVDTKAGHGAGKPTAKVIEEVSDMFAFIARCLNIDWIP

[2] = biological target: T2, Prolyl endopeptidase (Homo sapiens) (UniProt P48147); assay: Inhibition of PREP in human SH-SY5Y cellular model of synucleinopathy over-expressing alpha-synuclein assessed as reduction in late apoptotic level 0.1 to 9 uM incubated for 3 days under oxidative stress condition by high content multiparametric method
T2 sequence (whole entry): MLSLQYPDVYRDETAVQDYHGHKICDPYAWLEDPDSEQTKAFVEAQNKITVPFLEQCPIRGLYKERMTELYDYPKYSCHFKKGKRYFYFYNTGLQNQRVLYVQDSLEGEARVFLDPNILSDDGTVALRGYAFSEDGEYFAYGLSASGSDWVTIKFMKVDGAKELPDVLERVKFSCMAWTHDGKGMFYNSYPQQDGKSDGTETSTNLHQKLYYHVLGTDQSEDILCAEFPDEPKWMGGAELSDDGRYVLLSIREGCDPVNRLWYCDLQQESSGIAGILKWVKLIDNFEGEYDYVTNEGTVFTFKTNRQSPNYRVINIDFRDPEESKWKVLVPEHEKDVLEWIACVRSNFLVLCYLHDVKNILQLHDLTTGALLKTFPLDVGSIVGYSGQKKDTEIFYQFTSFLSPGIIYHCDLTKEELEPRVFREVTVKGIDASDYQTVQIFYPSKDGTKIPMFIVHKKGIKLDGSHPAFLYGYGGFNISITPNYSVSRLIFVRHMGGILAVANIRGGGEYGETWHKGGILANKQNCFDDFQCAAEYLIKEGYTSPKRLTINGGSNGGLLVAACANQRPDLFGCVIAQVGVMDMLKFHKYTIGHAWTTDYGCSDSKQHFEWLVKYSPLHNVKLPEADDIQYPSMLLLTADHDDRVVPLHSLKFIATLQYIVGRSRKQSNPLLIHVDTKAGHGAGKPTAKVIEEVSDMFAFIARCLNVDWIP
Method in brief: (§1)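 SH-SY5Y neuroblastoma cells overexpressing α-SYN were incubated with inhibitor for 3 days under oxidative stress from H₂O₂ plus FeCl₂. Aggregates were detected by thioflavin S staining. Late apoptosis was scored as nuclear condensation and fragmentation. Quantification used automated high-content imaging. Values are % of cells relative to the 1% DMSO control. Significance was tested by ANOVA with Dunnett's post-test (5% level).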

[3] = biological target: T2, Prolyl endopeptidase (Homo sapiens); assay: Inhibition of PREP in human SH-SY5Y cellular model of synucleinopathy over-expressing alpha-synuclein assessed as reduction in alpha-synuclein aggregation 0.1 to 9 uM incubated for 3 days under oxidative stress condition by high content multiparametric method; method in brief: as §1

| SMILES | IC50 (Dipeptidyl peptidase 4) | IC50 (Prolyl endopeptidase FAP) | IC50 (Dipeptidyl peptidase 2) | IC50 [1] | IC50 (Prolyl endopeptidase) | inhibition [2] | inhibition [3] |
| --- | --- | --- | --- | --- | --- | --- | --- |
| Cn1cnc(-c2cn([C@H]3C[C@@H](C(=O)N4CCCC4)N(C(=O)CCCc4ccccc4)C3)nn2)c1 | – | – | – | – | 0.09 µM | – | – |
| O=C([C@@H]1C[C@H](n2cc(C3CC3)nn2)CN1C(=O)CCCc1ccccc1)N1CCCC1 | > 100 µM | > 100 µM | > 100 µM | > 10 µM | 0.039 µM | – | – |
| O=C([C@@H]1C[C@H](n2cc(-c3ccccc3)nn2)CN1C(=O)CCCc1ccccc1)N1CCCC1 | > 100 µM | – | > 100 µM | > 100 µM | 0.17 µM | – | – |
| O=C([C@@H]1C[C@H](n2cc(-c3ccc(F)cc3F)nn2)CN1C(=O)CCCc1ccccc1)N1CCCC1 | > 100 µM | > 5 µM | > 100 µM | > 10 µM | 0.024 µM | – | – |
| N#C[C@@H]1CCCN1C(=O)[C@@H]1C[C@H](N=[N+]=[N-])CN1C(=O)CCCc1ccccc1 | > 100 µM | > 100 µM | > 100 µM | > 100 µM | 0.003 µM | Active | Active |
| O=C([C@@H]1CCCN1C(=O)OCc1ccccc1)N1CCCC1 | > 100 µM | > 100 µM | > 100 µM | > 100 µM | – | – | – |
| CC(C)(C)OC(=O)NCc1cn([C@H]2C[C@@H](C(=O)N3CCCC3)N(C(=O)OCc3ccccc3)C2)nn1 | > 100 µM | > 100 µM | > 100 µM | > 10 µM | 0.141 µM | – | – |
| C[Si](C)(C)c1cn([C@H]2C[C@@H](C(=O)N3CCCC3)N(C(=O)OCc3ccccc3)C2)nn1 | > 100 µM | > 100 µM | > 100 µM | > 100 µM | 0.956 µM | – | – |
| [N-]=[N+]=N[C@@H]1C[C@@H](C(=O)N2CCCC2)N(C(=O)CCCc2ccccc2)C1 | > 100 µM | > 100 µM | > 100 µM | > 100 µM | 0.304 µM | – | – |
| [N-]=[N+]=N[C@H]1C[C@@H](C(=O)N2CCCC2)N(C(=O)CCCc2ccccc2)C1 | > 100 µM | > 100 µM | > 100 µM | > 100 µM | 0.142 µM | – | – |
| O=C([C@@H]1C[C@H](n2cc(-c3ccccn3)nn2)CN1C(=O)CCCc1ccccc1)N1CCCC1 | > 100 µM | > 100 µM | > 100 µM | > 100 µM | 0.069 µM | – | – |
| CN(C)Cc1cn([C@H]2C[C@@H](C(=O)N3CCCC3)N(C(=O)CCCc3ccccc3)C2)nn1 | > 100 µM | – | > 100 µM | > 10 µM | 0.024 µM | – | – |
| O=C([C@@H]1C[C@H](n2cc(-c3ccc(Br)cc3)nn2)CN1C(=O)CCCc1ccccc1)N1CCCC1 | > 100 µM | > 100 µM | > 100 µM | > 10 µM | 0.014 µM | – | – |
| O=C([C@@H]1C[C@H](n2cc(-c3ccc(F)cc3)nn2)CN1C(=O)CCCc1ccccc1)N1CCCC1 | > 100 µM | – | > 100 µM | > 100 µM | 0.033 µM | – | – |
| O=C([C@@H]1C[C@H](n2ccnn2)CN1C(=O)OCc1ccccc1)N1CCCC1 | > 100 µM | > 100 µM | > 100 µM | 67 µM | 1.16 µM | – | – |
| O=C([C@@H]1C[C@H](n2cc(-c3ccccc3Cl)nn2)CN1C(=O)CCCc1ccccc1)N1CCCC1 | > 100 µM | > 5 µM | > 10 µM | > 100 µM | 0.023 µM | – | – |
| CC(C)(C)OC(=O)N1CCN(Cc2cn([C@H]3C[C@@H](C(=O)N4CCCC4)N(C(=O)CCCc4ccccc4)C3)nn2)CC1 | > 100 µM | > 100 µM | > 100 µM | 0.6 µM | 0.11 µM | – | – |
| NCc1cn([C@H]2C[C@@H](C(=O)N3CCCC3)N(C(=O)CCCc3ccccc3)C2)nn1 | > 100 µM | > 100 µM | > 10 µM | > 100 µM | 0.17 µM | – | – |

Other lines, results leading:

| IC50 (Dipeptidyl peptidase 4) | IC50 (Prolyl endopeptidase FAP) | IC50 (Dipeptidyl peptidase 2) | IC50 [1] | IC50 (Prolyl endopeptidase) | inhibition [2] | inhibition [3] | SMILES |
| --- | --- | --- | --- | --- | --- | --- | --- |
| > 100 µM | > 100 µM | > 100 µM | > 100 µM | – | – | – | O=C([C@@H]1CCCN1C(=O)CCCc1ccccc1)N1CCCC1 |
| > 100 µM | > 100 µM | > 100 µM | > 100 µM | 0.364 µM | – | – | [N-]=[N+]=N[C@H]1C[C@@H](C(=O)N2CCCC2)N(C(=O)OCc2ccccc2)C1 |
| > 100 µM | – | > 100 µM | > 50 µM | 0.542 µM | – | – | O=C([C@@H]1C[C@@H](n2cc(-c3ccccc3)nn2)CN1C(=O)CCCc1ccccc1)N1CCCC1 |
| > 100 µM | – | > 100 µM | > 100 µM | 0.478 µM | – | – | O=C([C@@H]1C[C@H](n2cc(-c3ccccc3)nn2)CN1C(=O)OCc1ccccc1)N1CCCC1 |
| > 100 µM | > 10 µM | > 100 µM | > 100 µM | – | – | – | N#C[C@@H]1CCCN1C(=O)[C@@H]1CCCN1C(=O)CCCc1ccccc1 |
| > 100 µM | > 100 µM | > 100 µM | 1.3 µM | 0.1 µM | – | – | O=C([C@@H]1C[C@H](n2cc(CN3CCNCC3)nn2)CN1C(=O)CCCc1ccccc1)N1CCCC1 |
| > 100 µM | > 5 µM | > 100 µM | > 100 µM | 0.147 µM | – | – | O=C([C@@H]1C[C@H](n2cc(C3CCCCC3)nn2)CN1C(=O)CCCc1ccccc1)N1CCCC1 |
| > 100 µM | > 100 µM | > 100 µM | > 100 µM | 0.009 µM | Active | Active | CC(C)(C)OC(=O)NCc1cn([C@H]2C[C@@H](C(=O)N3CCC[C@H]3C#N)N(C(=O)CCCc3ccccc3)C2)nn1 |
| > 100 µM | > 5 µM | > 10 µM | < 100 µM | 0.0172 µM | – | – | O=C([C@@H]1C[C@H](n2cc(-c3ccc(F)c(F)c3)nn2)CN1C(=O)CCCc1ccccc1)N1CCCC1 |
| > 100 µM | > 100 µM | > 100 µM | > 100 µM | 0.28 µM | – | – | CC(C)(C)OC(=O)NCc1cn([C@@H]2C[C@@H](C(=O)N3CCCC3)N(C(=O)CCCc3ccccc3)C2)nn1 |
| > 100 µM | > 100 µM | > 100 µM | 53 µM | 0.357 µM | – | – | O=C([C@@H]1C[C@H](n2cc(-c3ccccn3)nn2)CN1C(=O)OCc1ccccc1)N1CCCC1 |
| > 100 µM | > 100 µM | > 100 µM | > 100 µM | 0.032 µM | – | – | CC(C)(C)OC(=O)NCc1cn([C@H]2C[C@@H](C(=O)N3CCCC3)N(C(=O)CCCc3ccccc3)C2)nn1 |
| > 100 µM | – | > 100 µM | > 100 µM | 0.131 µM | – | – | O=C([C@@H]1C[C@H](n2cc(COCc3ccccc3)nn2)CN1C(=O)CCCc1ccccc1)N1CCCC1 |
| > 50 µM | > 100 µM | > 100 µM | 1.1 µM | 0.24 µM | – | – | O=C([C@@H]1C[C@H](n2cc(CN3CCOCC3)nn2)CN1C(=O)CCCc1ccccc1)N1CCCC1 |
